Test results as given in article PMC3019337 (ChemMedChem, 2010).

Key:
Experiment in all cases: stopped-flow CO2 hydration assay
Assay type in all cases: biochemical
mCA XV = target: T1, mCA XV (Mus musculus, UniProt Q99N23)
T1 sequence (Q99N23 19-324): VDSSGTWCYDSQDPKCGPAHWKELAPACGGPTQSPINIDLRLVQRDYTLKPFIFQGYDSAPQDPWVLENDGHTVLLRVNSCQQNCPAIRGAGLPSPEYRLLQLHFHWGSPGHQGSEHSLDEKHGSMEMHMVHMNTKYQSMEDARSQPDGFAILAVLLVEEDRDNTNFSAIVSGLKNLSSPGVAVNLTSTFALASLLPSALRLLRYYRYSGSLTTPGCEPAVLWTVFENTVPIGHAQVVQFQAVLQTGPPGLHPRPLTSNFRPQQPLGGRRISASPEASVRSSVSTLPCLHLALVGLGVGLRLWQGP
Procedure, shortened: (§1)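 Enzyme-catalysed CO2 hydration was followed by stopped-flow at 557 nm with 0.2 mM phenol red in 20 mM HEPES pH 7.5 and 20 mM Na2SO4. Initial rates were taken over 10–100 s at five CO2 levels (1.7–17 mM). Enzyme was preincubated 15 min at room temperature with six inhibitor concentrations (100 µM–0.1 nM). Uncatalysed rate was subtracted; Ki came from nonlinear least squares, mean of ≥3 determinations.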

hCA II = hCA II (Homo sapiens, UniProt P00918)
Procedure, shortened: as §1

hCA XIII = hCA XIII (Homo sapiens, UniProt Q8N1Q1)
hCA XIII, sequence (Q8N1Q1 whole entry): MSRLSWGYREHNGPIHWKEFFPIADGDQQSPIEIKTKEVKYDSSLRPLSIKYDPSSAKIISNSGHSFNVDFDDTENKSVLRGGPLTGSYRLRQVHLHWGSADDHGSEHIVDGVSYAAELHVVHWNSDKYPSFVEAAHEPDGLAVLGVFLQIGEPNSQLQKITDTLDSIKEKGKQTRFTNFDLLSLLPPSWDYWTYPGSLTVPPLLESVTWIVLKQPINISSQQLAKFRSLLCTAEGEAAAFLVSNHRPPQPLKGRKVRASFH
Procedure, shortened: as §1

hCA IV = hCA IV (Homo sapiens, UniProt P22748)
hCA IV, sequence (P22748 19-284): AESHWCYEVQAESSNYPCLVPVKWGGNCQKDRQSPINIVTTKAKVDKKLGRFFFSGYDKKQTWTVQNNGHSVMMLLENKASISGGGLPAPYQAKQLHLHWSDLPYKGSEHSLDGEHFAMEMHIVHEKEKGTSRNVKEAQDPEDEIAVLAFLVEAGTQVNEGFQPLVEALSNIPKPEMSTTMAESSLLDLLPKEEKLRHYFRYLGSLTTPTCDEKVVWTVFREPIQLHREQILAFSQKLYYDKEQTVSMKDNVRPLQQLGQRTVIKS
Procedure, shortened: as §1

hCA VII = hCA VII (Homo sapiens, UniProt P43166)
hCA VII, sequence (P43166 whole entry): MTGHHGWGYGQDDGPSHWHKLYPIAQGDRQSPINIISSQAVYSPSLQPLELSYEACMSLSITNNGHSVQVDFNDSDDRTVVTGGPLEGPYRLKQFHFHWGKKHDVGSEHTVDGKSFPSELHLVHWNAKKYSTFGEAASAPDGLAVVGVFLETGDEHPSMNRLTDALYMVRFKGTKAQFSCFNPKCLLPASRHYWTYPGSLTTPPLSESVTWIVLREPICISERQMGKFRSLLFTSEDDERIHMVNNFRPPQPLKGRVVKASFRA
Procedure, shortened: as §1

hCA III = hCA III (Homo sapiens, UniProt P07451)
hCA III, sequence (P07451 2-260): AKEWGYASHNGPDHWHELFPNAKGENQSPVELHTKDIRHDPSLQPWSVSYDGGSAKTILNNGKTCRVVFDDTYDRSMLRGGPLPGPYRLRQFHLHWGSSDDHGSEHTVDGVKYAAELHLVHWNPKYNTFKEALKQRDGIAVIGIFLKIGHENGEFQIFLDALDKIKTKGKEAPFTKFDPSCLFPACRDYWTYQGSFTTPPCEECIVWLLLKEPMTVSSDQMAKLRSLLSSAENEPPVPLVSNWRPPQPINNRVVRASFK
Procedure, shortened: as §1

hCA VI = hCA VI (Homo sapiens, UniProt P23280)
hCA VI, sequence (P23280 18-308): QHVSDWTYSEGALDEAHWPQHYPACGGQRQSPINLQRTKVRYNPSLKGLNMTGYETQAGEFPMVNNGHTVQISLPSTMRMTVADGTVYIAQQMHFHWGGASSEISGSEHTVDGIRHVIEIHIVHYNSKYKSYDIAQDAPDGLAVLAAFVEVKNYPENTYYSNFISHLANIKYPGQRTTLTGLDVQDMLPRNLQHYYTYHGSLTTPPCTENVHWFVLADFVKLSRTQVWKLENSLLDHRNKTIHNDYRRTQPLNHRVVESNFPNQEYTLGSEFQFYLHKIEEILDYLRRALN
Procedure, shortened: as §1

hCA IX = hCA IX (Homo sapiens, UniProt Q16790)
Procedure, shortened: as §1

hCA VB = hCA VB (Homo sapiens, UniProt Q9Y2D0)
hCA VB, sequence (Q9Y2D0 34-317): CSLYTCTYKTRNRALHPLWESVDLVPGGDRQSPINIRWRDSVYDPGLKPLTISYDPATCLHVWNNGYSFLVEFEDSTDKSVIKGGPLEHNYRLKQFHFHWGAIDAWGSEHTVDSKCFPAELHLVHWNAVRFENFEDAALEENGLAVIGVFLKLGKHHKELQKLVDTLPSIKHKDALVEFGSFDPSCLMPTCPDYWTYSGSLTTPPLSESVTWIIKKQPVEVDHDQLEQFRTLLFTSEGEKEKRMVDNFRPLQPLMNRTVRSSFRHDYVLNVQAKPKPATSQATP
Procedure, shortened: as §1

hCA XII = hCA XII (Homo sapiens, UniProt O43570)
hCA XII, sequence (O43570 25-354): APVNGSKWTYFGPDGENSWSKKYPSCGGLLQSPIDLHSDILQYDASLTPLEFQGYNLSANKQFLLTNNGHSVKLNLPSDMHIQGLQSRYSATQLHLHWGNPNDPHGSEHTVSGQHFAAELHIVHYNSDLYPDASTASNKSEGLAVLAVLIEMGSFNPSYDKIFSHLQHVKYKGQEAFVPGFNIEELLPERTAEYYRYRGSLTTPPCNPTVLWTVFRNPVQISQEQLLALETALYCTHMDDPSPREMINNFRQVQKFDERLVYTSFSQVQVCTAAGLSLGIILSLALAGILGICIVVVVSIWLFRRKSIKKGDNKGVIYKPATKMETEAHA
Procedure, shortened: as §1

hCA VA = hCA VA (Homo sapiens, UniProt P35218)
hCA VA, sequence (P35218 39-305): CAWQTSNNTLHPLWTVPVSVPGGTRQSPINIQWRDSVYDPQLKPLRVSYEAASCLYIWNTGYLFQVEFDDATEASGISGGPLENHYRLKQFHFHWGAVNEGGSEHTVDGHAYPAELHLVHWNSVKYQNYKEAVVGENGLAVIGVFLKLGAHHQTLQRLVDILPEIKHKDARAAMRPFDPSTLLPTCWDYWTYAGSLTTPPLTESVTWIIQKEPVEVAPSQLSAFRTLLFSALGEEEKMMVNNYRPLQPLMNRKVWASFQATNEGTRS
Procedure, shortened: as §1

hCA I = hCA I (Homo sapiens, UniProt P00915)
hCA I, sequence (P00915 2-261): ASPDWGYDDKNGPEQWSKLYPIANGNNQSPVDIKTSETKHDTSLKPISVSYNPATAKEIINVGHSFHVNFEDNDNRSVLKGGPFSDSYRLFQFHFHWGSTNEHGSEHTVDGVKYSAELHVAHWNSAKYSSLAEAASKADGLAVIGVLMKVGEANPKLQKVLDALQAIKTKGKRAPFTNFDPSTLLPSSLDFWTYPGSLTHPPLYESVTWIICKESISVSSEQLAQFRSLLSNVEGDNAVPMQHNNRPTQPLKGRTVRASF
Procedure, shortened: as §1

Compound	Ki (mCA XV)	Ki (hCA II)	Ki (hCA XIII)	Ki (hCA IV)	Ki (hCA VII)	Ki (hCA III)	Ki (hCA VI)	Ki (hCA IX)	Ki (hCA VB)	Ki (hCA XII)	Ki (hCA VA)	Ki (hCA I)
Cc1occc(=O)c1O [compound 1, maltol]	2.8 µM	3.6 µM	10.4 µM	4.3 µM	3.4 µM	9.5 µM	3.5 µM	9.5 µM	4.3 µM	4 µM	4.6 µM	9.1 µM
Cc1occc(=S)c1O [compound 2, thiomaltol]	–	4 µM	10.4 µM	4.6 µM	3.6 µM	8.4 µM	3.2 µM	10 µM	4 µM	4.5 µM	4.2 µM	8.3 µM
On1ccccc1=S [compound 4, 1,2-HOPTO]	4.7 µM	4.1 µM	10.8 µM	4.4 µM	3.6 µM	7.5 µM	3.6 µM	9.2 µM	3.8 µM	4.8 µM	4 µM	9.4 µM
